# Experimental data: PubChem BioAssay AID489015 (The Scripps Research Institute Molecular Screening Center, 2010)
# The source made the active and inactive calls.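 Rule for the calls: active = malaria parasite growth inhibition in red cells reaching a set limit in at least one replicate; inactive = below that limit in every replicate.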
# Test system: P. falciparum 3D7 in RBCs, 3H-hypoxanthine incorporation, 48 h
# Experiment: single-dose antimalarial blood-stage activity – cell-based, radiolabel, RBCs, powder samples, M18AAP inhibitor project, late-stage follow-up (AID 489015)
# Settings: at 10 µM; hits give high values
# Summary of the method: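 Assay system – P. falciparum 3D7 in erythrocytes · Also added – 3H-hypoxanthine, 0.5 µCi/well · Compound – 10 µM single dose, DMSO ≤1% · Incubation – 48 h compound exposure, 37 °C, 5% CO2, 5% O2 · Signal – 3H-hypoxanthine uptake, beta counting · Repeats – triplicate wells, 2-3 experiments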
row,SMILES,growth inhibition
1,COc1ccc2nc(C)cc(SCC(=O)N/N=C/c3ccc(O)c(O)c3)c2c1,3.22% (inactive)
2,Cc1ccc([N+](=O)[O-])cc1-c1[nH]c(-c2ccc(O)c(O)c2)nc1-c1ccccc1,4.11% (inactive)
3,Nc1nncn1C(=O)CCCOc1ccc(Cl)cc1Cl,3.17% (inactive)
4,Cc1cc(C)n2c(=S)[nH]nc2n1,35.6%
5,COc1cccc2c(SCC(=O)N/N=C/c3ccc(O)c(O)c3)cc(C)nc12,1.5% (inactive)
6,O=C(Nn1cnnc1)c1ccccc1-c1ccccc1,0.5% (inactive)
7,O=[N+]([O-])c1cc([N+](=O)[O-])c2cccnc2c1Oc1ccccc1O,13.4% (inactive)
8,COC(=O)CN(n1cnnc1)S(=O)(=O)c1ccccc1Cl,4.5% (inactive)
9,O=C(Nc1ccc([N+](=O)[O-])cc1)Nn1cnnc1,28.7% (inactive)
10,COc1cc(Br)cc(/C=N/c2ncn[nH]2)c1O,4.83% (inactive)
11,Cc1nc(-c2ccc(O)c(O)c2)cs1,0.778% (inactive)
12,CCOC(=O)C1=C(CS(=O)(=O)c2ccc(F)cc2)NC(=O)NC1c1ccc(O)c(O)c1 (stereo unspecified),0.667% (inactive)
13,NCCc1ccc(O)c(O)c1,0.5% (inactive)
14,O=C(O)CSc1ncn[nH]1,2.83% (inactive)
15,O=C(CNC(=O)c1ccccc1)NCCc1ccc(O)c(O)c1,0.333% (inactive)
16,O=C(CSc1nc2ccccc2c(=O)[nH]1)c1ccc(O)c(O)c1,8.89% (inactive)
17,O=C(Nc1ccc(Cl)c(Cl)c1)Nn1cnnc1,5.67% (inactive)
18,O=C(CSc1nn(-c2ccccc2)c(=S)s1)Nn1cnnc1,0% (inactive)
19,O=S(=O)(Nn1cnnc1)c1ccccc1,3% (inactive)
20,O=c1c2c([N+](=O)[O-])cc([N+](=O)[O-])cc2sn1Cc1ccccc1,5.11% (inactive)
21,O=C(Nc1ccc(Cl)cc1Cl)Nn1cnnc1,0% (inactive)
22,CC1(C)CC(=O)c2c(oc3cc(O)c(O)cc23)C1,2.83% (inactive)
23,Oc1ccc(-c2cn3ccccc3n2)cc1O,5.33% (inactive)
24,Oc1ccc(-c2csc(-c3cccnc3)n2)cc1O,7.67% (inactive)
25,Cc1c(Cl)cccc1NC(=O)Nn1cnnc1,9.17% (inactive)
26,Cc1ccc(Cl)cc1NC(=S)Nn1cnnc1,0% (inactive)

row,SMILES,growth inhibition
1,COc1ccc(NC(=O)NNC(=O)CCc2ccc(O)c(O)c2)cc1OC,5.67% (inactive)
2,COc1cccc(-c2cc(C(=O)Nn3cnnc3)c3ccccc3n2)c1,7.11% (inactive)
3,O=C(Nc1cc(Cl)ccc1Cl)Nn1cnnc1,1.5% (inactive)
4,CC1=NNC(=O)/C1=C\c1cn(-c2ccccc2)nc1-c1ccc(F)cc1,20.7% (inactive)
5,O=C(NC(=S)Nn1cnnc1)c1ccccc1Br,0% (inactive)
6,CCC(C)c1ccc(O)c(N)c1 (stereo unspecified),95.1%
7,O=C(Nc1ccccc1Cl)Nn1cnnc1,7.83% (inactive)
8,Cc1cccc(NC(=S)Nn2cnnc2)c1C,16.5% (inactive)
9,O=C(Nc1cccc(C(F)(F)F)c1)Nn1cnnc1,0% (inactive)
10,CCc1ccccc1NC(=S)Nn1cnnc1,0% (inactive)
11,Cc1cc(=O)[nH]c(SCC(=O)c2ccc(O)c(O)c2)n1,0.833% (inactive)
12,O=c1[nH]c(CSc2ncn[nH]2)nc2ccccc12,1.83% (inactive)
13,Cc1ccc(-n2c(O)c(/C=N/n3cnnc3)c3ccccc3c2=O)cc1,3.33% (inactive)
14,O=C(O)c1ccc(O)c(O)c1,7.17% (inactive)
15,CC(C)n1c(SCC(=O)Nc2nncs2)nnc1-c1ccco1,1.33% (inactive)
16,Oc1ccc(C2=Nn3c(nnc3-c3ccco3)SC2)cc1O,20.8% (inactive)
17,O=C(Nc1cccc(Cl)c1Cl)Nn1cnnc1,1% (inactive)
18,Cc1cc(C)cc(C(=O)n2cnnc2N)c1,44.8%
19,O=C(Nn1cnnc1)c1csc2ccccc12,0% (inactive)
20,COC(=O)c1cc(C(=O)Nn2cnnc2)cc([N+](=O)[O-])c1,0% (inactive)
21,CN1C(=O)N(c2cccc3ccccc23)C(n2cncn2)C1(C)C (stereo unspecified),0% (inactive)
22,Oc1cc(O)c2c(c1)O[C@H](c1ccc(O)c(O)c1)[C@H](O)C2,1% (inactive)
23,COc1ccc(C(=O)n2cnnc2N)cc1,2.5% (inactive)
24,Cc1nc2ccccn2c1C(=O)NNC(=O)Nc1ccccc1,0.667% (inactive)
25,O=C(CSc1ncn[nH]1)Nc1nc(-c2ccccc2)ns1,4.5% (inactive)
26,COC(=O)CN(n1cnnc1)S(=O)(=O)c1ccc(C)cc1,0% (inactive)

row,SMILES,growth inhibition
1,Cc1cc(OCC(=O)Nn2cnnc2)ccc1Br,3.67% (inactive)
2,O=C(CSc1nnc(-c2ccccc2)o1)Nn1cnnc1,11% (inactive)
3,Br/C(C=Nn1cnnc1)=C\c1ccccc1,71.8%
4,Oc1ccc(-c2csc(-c3ccccc3)n2)cc1O,20.6%
5,O=C(CSc1ncn[nH]1)OCN1C(=O)c2ccccc2C1=O,3% (inactive)
6,COC(=O)CN(n1cnnc1)S(=O)(=O)c1ccccc1,1.67% (inactive)
7,Cc1ccc(NC(=S)Nn2cnnc2)c(C)c1,0% (inactive)
8,CN1CCc2cccc3c2[C@@H]1Cc1ccc(O)c(O)c1-3,87%
9,O=C(COc1ccccc1C(=O)N/N=C/c1ccc(O)c(O)c1)N/N=C/c1ccc(O)c(O)c1,66%
10,O=C(O)c1cn[nH]c1-n1cnnn1,3.83% (inactive)
11,CC1(C)CC2(CC(c3ccccc3F)c3ccc(O)c(O)c3O2)NC(=S)N1 (stereo unspecified),0.167% (inactive)
12,COc1cc([N+](=O)[O-])ccc1NC(=S)Nn1cnnc1,8.67% (inactive)
13,O=C(Nc1ccc(Br)cc1Cl)Nn1cnnc1,4.67% (inactive)
14,O=c1c(O)c(-c2ccc(O)c(O)c2)oc2cc(O)cc(O)c12,0% (inactive)
15,S=C(Nc1cc(Cl)ccc1Cl)Nn1cnnc1,0% (inactive)
16,COc1cc([N+](=O)[O-])ccc1NC(=O)Nn1cnnc1,0% (inactive)
17,OC(Cn1cnnc1)c1ccccc1 (stereo unspecified),0% (inactive)
18,CCN(CC)S(=O)(=O)c1ccc(C(=O)Nn2cnnc2)cc1,0.5% (inactive)
19,Oc1ccc(CCNc2c3ccccc3nc3ccccc23)cc1O,96.3%
20,Oc1ccc(/C=C/c2cc(O)cc(O)c2)cc1,1.33% (inactive)
21,CS(=O)(=O)c1ccc2c(c1)sc1nc(=O)c(/C=C3/C=CC(=O)C(O)=C3)c(N)n12,22.6% (inactive)
22,COc1ccc(Cl)cc1NC(=O)Nn1cnnc1,5.83% (inactive)
23,O=c1[nH]c(=S)[nH]c(O)c1/C=C1\C=c2ccccc2=N1,2.67% (inactive)
24,Cc1ccc(Cl)cc1NC(=O)Nn1cnnc1,2.5% (inactive)
